The text below walks through data of ChEMBL document CHEMBL1131626 (J Med Chem, 1998).

Experiment [1] addresses T1, Progesterone receptor (Mus musculus) (UniProt Q00175).
T1 sequence (whole entry): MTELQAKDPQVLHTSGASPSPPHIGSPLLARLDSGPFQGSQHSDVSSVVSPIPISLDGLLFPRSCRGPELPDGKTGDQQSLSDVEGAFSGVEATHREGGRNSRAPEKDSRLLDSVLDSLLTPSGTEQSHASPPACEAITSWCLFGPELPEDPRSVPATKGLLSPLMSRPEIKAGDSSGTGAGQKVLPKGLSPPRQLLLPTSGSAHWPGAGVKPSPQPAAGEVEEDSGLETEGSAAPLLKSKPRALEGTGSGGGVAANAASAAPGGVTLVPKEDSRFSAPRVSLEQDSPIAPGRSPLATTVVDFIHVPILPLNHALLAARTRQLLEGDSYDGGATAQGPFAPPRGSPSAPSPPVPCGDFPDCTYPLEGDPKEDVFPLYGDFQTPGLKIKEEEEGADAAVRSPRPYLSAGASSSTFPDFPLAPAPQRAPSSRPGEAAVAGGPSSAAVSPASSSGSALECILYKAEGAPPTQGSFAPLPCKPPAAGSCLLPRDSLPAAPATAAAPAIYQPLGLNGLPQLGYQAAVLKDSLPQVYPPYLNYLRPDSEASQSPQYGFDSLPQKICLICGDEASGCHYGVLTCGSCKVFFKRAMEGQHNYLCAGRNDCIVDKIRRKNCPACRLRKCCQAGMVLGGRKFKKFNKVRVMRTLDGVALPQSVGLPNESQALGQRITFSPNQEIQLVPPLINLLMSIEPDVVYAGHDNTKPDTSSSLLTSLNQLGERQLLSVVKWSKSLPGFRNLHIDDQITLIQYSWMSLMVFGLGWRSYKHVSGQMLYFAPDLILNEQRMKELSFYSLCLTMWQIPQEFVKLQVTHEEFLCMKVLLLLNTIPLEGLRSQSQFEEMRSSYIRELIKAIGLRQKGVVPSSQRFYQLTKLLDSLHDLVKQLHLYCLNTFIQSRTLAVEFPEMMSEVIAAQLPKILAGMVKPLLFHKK
In words: Effect on pregnancy in mice as corpora lutea at 3 mg/mouse dose with simultaneous 0.5 mg RU-486 dose. It counts as functional, organism-based. A digest of the protocol:
(§1)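 Mature virgin ICR mice, 10-12 weeks old, mated overnight; vaginal plug marks day 1. Oral RU486 0.5 mg (~15 mg/kg), alone or with test compound (mg/mouse), on days 2-4. Compounds in ethanol diluted with corn oil, 0.1 mL. Oil controls. Necropsy on day 8 to count corpora lutea and implantation sites and to score pregnancy. Student t-test.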

Experiment [2] has as its target T1, Progesterone receptor (Mus musculus). Briefly: Effect on pregnancy in mice as corpora lutea at 1 mg/mouse dose with simultaneous 0.5 mg RU-486 dose. The format is functional, organism-based. The gist of the method: as §1
Experiment [3] shares this target. Briefly: Effect on pregnancy in mice as implantation at 1 mg/mouse dose with simultaneous 0.5 mg RU-486 dose. The format is functional. A digest of the protocol:
as §1

The target is the same in experiment [4]. In words: Effect on pregnancy in mice as implantation at 3 mg/mouse dose with simultaneous 0.5 mg RU-486 dose. It counts as functional. A digest of the protocol: as §1
The target is the same in experiment [5]. Briefly: Effect on pregnancy in mice as percent pregnant at 1 mg/mouse dose with simultaneous 0.5 mg RU-486 dose. It counts as functional. The gist of the method: as §1
The target is the same in experiment [6]. In words: Effect on pregnancy in mice as percent pregnant at 3 mg/mouse dose with simultaneous 0.5 mg RU-486 dose. It counts as functional. The gist of the method:
as §1

Experiment [7] has the same target. Briefly: Effect on pregnancy in mice as number pregnant/mated at 1 mg/mouse dose with simultaneous 0.5 mg RU-486 dose; out of 11. The format is functional. A digest of the protocol:
as §1

Experiment [8] shares this target. Briefly: Effect on pregnancy in mice as number pregnant/mated at 3 mg/mouse dose with simultaneous 0.5 mg RU-486 dose; out of 9. It counts as functional. A digest of the protocol: as §1
Experiment [9] shares this target. Briefly: Effect on pregnancy in mice as corpora lutea at 0.5 mg/mouse dose with simultaneous 0.5 mg RU-486 dose. The format is functional, organism-based. A digest of the protocol:
as §1

Experiment [10] shares this target. In words: Effect on pregnancy in mice as implantation at 0.5 mg/mouse dose with simultaneous 0.5 mg RU-486 dose. It counts as functional. A digest of the protocol:
as §1

The target is the same in experiment [11]. In words: Effect on pregnancy in mice as percent pregnant at 0.5 mg/mouse dose with simultaneous 0.5 mg RU-486 dose. It counts as functional. A digest of the protocol: as §1
For experiment [12] the target is unchanged. In words: Effect on pregnancy in mice as number pregnant/mated at 0.5 mg/mouse dose with simultaneous 0.5 mg RU-486 dose; out of 16. The format is functional. A digest of the protocol: as §1
Experiment [13] has the same target. In words: Effect on pregnancy in mice as corpora lutea at 30 mg/mouse dose with simultaneous 0.5 mg RU-486 dose. It counts as functional, organism-based. The gist of the method: as §1
For experiment [14] the target is unchanged. Briefly: Effect on pregnancy in mice as corpora lutea at 10 mg/mouse dose with simultaneous 0.5 mg RU-486 dose. It counts as functional, organism-based. A digest of the protocol: as §1
Experiment [15] shares this target. Briefly: Effect on pregnancy in mice as implantation at 10 mg/mouse dose with simultaneous 0.5 mg RU-486 dose. It counts as functional. The gist of the method:
as §1

Experiment [16] has the same target. Briefly: Effect on pregnancy in mice as implantation at 30 mg/mouse dose with simultaneous 0.5 mg RU-486 dose. The format is functional. A digest of the protocol:
as §1

For experiment [17] the target is unchanged. Briefly: Effect on pregnancy in mice as percent pregnant at 10 mg/mouse dose with simultaneous 0.5 mg RU-486 dose. The format is functional. A digest of the protocol: as §1
Experiment [18] has the same target. Briefly: Effect on pregnancy in mice as percent pregnant at 30 mg/mouse dose with simultaneous 0.5 mg RU-486 dose. It counts as functional. A digest of the protocol:
as §1

Experiment [19] shares this target. In words: Effect on pregnancy in mice as number pregnant/mated at 1 mg/mouse dose with simultaneous 0.5 mg RU-486 dose; out of 10. The format is functional. The gist of the method:
as §1

For experiment [20] the target is unchanged. Briefly: Effect on pregnancy in mice as number pregnant/mated at 10 mg/mouse dose with simultaneous 0.5 mg RU-486 dose; out of 10. It counts as functional. A digest of the protocol:
as §1

Experiment [21] has the same target. Briefly: Effect on pregnancy in mice as number pregnant/mated at 3 mg/mouse dose with simultaneous 0.5 mg RU-486 dose; out of 12. The format is functional. A digest of the protocol: as §1
Experiment [22] has the same target. Briefly: Effect on pregnancy in mice as number pregnant/mated at 30 mg/mouse dose with simultaneous 0.5 mg RU-486 dose; out of 10. The format is functional. A digest of the protocol:
as §1

On to `CC#C[C@]1(O)CC[C@H]2[C@@H]3CCC4=CC(=O)CCC4=C3[C@@H](c3ccc(N(C)C)cc3)C[C@@]21C.CC1=CC(C)(C)Nc2ccc3c(c21)C(c1cccc(Cl)c1)Oc1ccc(F)cc1-3`, for which the Corpora lutea in [1] and in experiment [2] was 14.1 in each case. The Implants in experiment [3] was 12; in [4], 13.7. Further, the results for the Pregnant in experiment [5] and in experiment [6] were 91% and 100%, respectively. Moreover, the No. pregnant/mated in experiment [7] came to 10; in experiment [8], 9.

Compound `CC#C[C@]1(O)CC[C@H]2[C@@H]3CCC4=CC(=O)CCC4=C3[C@@H](c3ccc(N(C)C)cc3)C[C@@]21C` gave a Corpora lutea in experiment [9] of 13.4. The Implants in experiment [10] amounted to 3.3. This compound also returned a Pregnant in experiment [11] of 18.8%. The compound also had a No. pregnant/mated in experiment [12] of 3.

With `CC#C[C@]1(O)CC[C@H]2[C@@H]3CCC4=CC(=O)CCC4=C3[C@@H](c3ccc(N(C)C)cc3)C[C@@]21C.CC(=O)O[C@]1(C(C)=O)CC[C@H]2[C@@H]3C[C@H](C)C4=CC(=O)CC[C@]4(C)[C@H]3CC[C@@]21C`, the Corpora lutea is 13.6 in [1], 10.7 in experiment [13], 11.7 in [2] and 12.3 in experiment [14]. Moreover, the Implants in [3] amounted to 1.2; in [15], 1.4; in experiment [4], 2.6; in [16], 6.7. For the same compound, the Pregnant in experiment [5] came to 10%; in [17], 10%; in experiment [6] it was 16.7%; in experiment [18], 50%. In addition, the No. pregnant/mated in experiment [19] turned out to be 1; in [20], 1; in experiment [21], 2; in [22], 5.
